This passage reports IC50 results from ChEMBL document CHEMBL1127482 (J Med Chem, 1994).

One experiment is filed under the species Homo sapiens. Put plainly: Inhibition of 10 uM ADP induced platelet aggregation in human platelet rich citreated plasma (PRP). It counts as functional. In a few lines: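 Aggregation is read as the increase in light transmission in an aggregometer, with platelets used within 3 h of collection. IC50 comes from regression of dose-response curves for inhibition of maximal aggregation, adjusted against a standard run in each experiment.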

The next experiment deals with Integrin alpha-V/beta-5 (Homo sapiens, UniProt P06756+P18084). In words: Binding affinity against integrin alpha V-beta5 in enzyme linked immunosorbent assay (ELISA). The class given is protein-complex assay. In a few lines:
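It is added to wells coated with human vitronectin in 0.1 M carbonate, pH 9.6, with 10-fold serial peptide dilutions for 3 h at room temperature. Detection uses rabbit anti-VnR, HRP anti-rabbit IgG and o-phenylenediamine/H2O2.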

*1 amine or outer side, *2 acyl side, *3 side chain or, on linkers, in order; H or OH if unused. Where a SMILES comes first, the peptide text is derived from it. Bridges are numbered along the chain shown (N, C = ends). X1 = O=C(CC1(S[*:2])CCCCC1)[*:1]; X4 = C[C@H](S[*:2])C(=O)[*:1]

Integrin alpha-V/beta-5, sequence (P06756 31-889 limits assumed): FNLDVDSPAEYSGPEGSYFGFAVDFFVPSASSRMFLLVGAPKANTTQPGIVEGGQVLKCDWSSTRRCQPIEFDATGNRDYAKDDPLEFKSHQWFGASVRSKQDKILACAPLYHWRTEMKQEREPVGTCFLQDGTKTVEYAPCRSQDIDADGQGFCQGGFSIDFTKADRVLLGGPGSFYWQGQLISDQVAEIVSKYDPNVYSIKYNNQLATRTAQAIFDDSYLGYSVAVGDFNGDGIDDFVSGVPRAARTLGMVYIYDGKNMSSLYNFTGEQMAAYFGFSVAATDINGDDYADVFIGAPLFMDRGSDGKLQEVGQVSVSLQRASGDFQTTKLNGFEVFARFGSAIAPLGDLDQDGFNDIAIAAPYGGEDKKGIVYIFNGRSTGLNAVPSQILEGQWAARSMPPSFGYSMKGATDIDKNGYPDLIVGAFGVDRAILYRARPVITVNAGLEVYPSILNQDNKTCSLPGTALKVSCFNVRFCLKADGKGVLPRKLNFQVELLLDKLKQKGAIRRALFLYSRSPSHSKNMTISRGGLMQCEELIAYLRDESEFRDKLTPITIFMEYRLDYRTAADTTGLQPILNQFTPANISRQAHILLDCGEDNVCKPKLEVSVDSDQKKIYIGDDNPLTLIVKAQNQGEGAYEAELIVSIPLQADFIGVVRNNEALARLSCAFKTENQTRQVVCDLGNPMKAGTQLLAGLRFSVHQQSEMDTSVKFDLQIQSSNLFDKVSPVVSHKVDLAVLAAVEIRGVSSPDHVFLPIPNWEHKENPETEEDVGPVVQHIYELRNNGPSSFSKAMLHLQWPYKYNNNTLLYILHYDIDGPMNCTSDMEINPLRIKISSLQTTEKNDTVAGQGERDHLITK
Integrin alpha-V/beta-5, sequence (P06756 891-1048 limits assumed): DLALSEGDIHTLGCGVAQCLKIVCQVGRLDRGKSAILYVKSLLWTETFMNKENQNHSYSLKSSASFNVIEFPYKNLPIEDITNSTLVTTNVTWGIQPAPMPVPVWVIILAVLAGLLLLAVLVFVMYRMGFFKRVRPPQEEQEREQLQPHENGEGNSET
Integrin alpha-V/beta-5, sequence (P18084 24-799 limits assumed): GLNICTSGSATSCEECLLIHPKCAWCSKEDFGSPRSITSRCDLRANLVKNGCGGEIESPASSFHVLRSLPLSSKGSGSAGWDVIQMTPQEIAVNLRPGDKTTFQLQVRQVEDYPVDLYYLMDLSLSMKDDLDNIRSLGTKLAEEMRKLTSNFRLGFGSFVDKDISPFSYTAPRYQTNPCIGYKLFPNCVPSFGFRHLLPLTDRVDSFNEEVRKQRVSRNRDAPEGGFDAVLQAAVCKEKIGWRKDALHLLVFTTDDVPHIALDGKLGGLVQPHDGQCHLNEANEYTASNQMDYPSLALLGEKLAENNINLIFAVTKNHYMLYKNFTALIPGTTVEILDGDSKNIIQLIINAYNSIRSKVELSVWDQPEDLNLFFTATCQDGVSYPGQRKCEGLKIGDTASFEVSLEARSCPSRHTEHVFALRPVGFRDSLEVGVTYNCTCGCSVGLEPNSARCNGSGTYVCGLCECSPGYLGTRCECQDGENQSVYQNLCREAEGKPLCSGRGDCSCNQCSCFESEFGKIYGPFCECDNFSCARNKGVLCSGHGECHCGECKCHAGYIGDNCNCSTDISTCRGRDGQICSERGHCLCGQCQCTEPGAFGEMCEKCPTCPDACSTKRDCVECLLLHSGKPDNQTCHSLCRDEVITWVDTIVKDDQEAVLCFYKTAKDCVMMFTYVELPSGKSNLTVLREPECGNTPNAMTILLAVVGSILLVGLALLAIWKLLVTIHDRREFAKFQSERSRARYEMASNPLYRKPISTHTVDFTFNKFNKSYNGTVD

In the case of `COc1ccc(C[C@@H]2NC(=O)[C@H](CC(=O)O)NC(=O)CNC(=O)[C@H](CCCNC(=N)N)NC(=O)[C@H](Cc3ccc(O)cc3)NC(=O)CNC(=O)[C@@H](NC(=O)[C@@H](N)CCCNC(=N)N)C3(CCCCC3)SSC[C@@H](C(=O)N[C@@H](CCCNC(=N)N)C(=O)O)NC(=O)[C@H](CCCNC(=N)N)NC2=O)cc1`, the values for the IC50 in the experiment listed under Homo sapiens and on Integrin alpha-V/beta-5 were 850 nM and 8800 nM, respectively.

With `COc1ccc(C[C@@H]2NC(=O)[C@H](CC(=O)O)NC(=O)CNC(=O)[C@H](CCCN=C(N)N)NC(=O)[C@@H](Cc3c[nH]cn3)NC(=O)CNC(=O)[C@@H](NC(=O)[C@@H](N)CCCN=C(N)N)C3(CCCCC3)SSC[C@@H](C(=O)N[C@@H](CCCN=C(N)N)C(=O)O)NC(=O)[C@H](CCCN=C(N)N)NC2=O)cc1`, the IC50 in the experiment filed under Homo sapiens is 400 nM.

In the experiment filed under Homo sapiens, `COc1ccc(C[C@@H]2NC(=O)[C@H](CC(=O)O)NC(=O)CNC(=O)[C@H](CCCN=C(N)N)NC(=O)[C@H](Cc3c[nH]cn3)NC(=O)[C@H](CC(N)=O)NC(=O)[C@@H](NC(=O)[C@@H](N)CCCN=C(N)N)C3(CCCCC3)SSC[C@@H](C(=O)N[C@@H](CCCN=C(N)N)C(=O)O)NC(=O)[C@H](CCCN=C(N)N)NC2=O)cc1` came in with an IC50 of 990 nM.

Consider `COc1ccc(C[C@@H]2NC(=O)[C@H](CC(=O)O)NC(=O)CNC(=O)[C@H](CCCN=C(N)N)NC(=O)[C@H](Cc3c[nH]cn3)NC(=O)[C@H](CC(=O)O)NC(=O)[C@@H](NC(=O)[C@@H](N)CCCN=C(N)N)C3(CCCCC3)SSC[C@@H](C(=O)N[C@@H](CCCN=C(N)N)C(=O)O)NC(=O)[C@H](CCCN=C(N)N)NC2=O)cc1`, for which the IC50 in the experiment filed under Homo sapiens was 2750 nM; at Integrin alpha-V/beta-5 it was 7200 nM.

In the experiment filed under Homo sapiens, `CC(C)[C@H]1NC(=O)[C@H](CC(=O)O)NC(=O)CNC(=O)[C@H](CCCN=C(N)N)NC(=O)[C@@H](Cc2c[nH]cn2)NC(=O)CNC(=O)[C@@H](N)CCC/N=C(/N)NC(=O)[C@H](N)C2(CCCCC2)SSC[C@@H](C(=O)N[C@@H](CCCN=C(N)N)C(=O)O)NC(=O)[C@H](CCCN=C(N)N)NC1=O` showed an IC50 of 690 nM.

As for `COc1ccc(C[C@@H]2NC(=O)[C@H](CC(=O)O)NC(=O)CNC(=O)[C@H](CCCNC(=N)N)NC(=O)[C@@H]3CCCN3C(=O)[C@H](CC(N)=O)NC(=O)[C@@H](NC(C)=O)CSSC[C@@H](C(N)=O)NC(=O)[C@H](CCCNC(N)=O)NC2=O)cc1`, the IC50 on Integrin alpha-V/beta-5 was found to be 3460 nM.

Consider `COc1ccc(C[C@@H]2NC(=O)[C@H](CC(=O)O)NC(=O)CNC(=O)[C@H](CCCNC(=N)N)NC(=O)[C@@H]3CCCN3C(=O)[C@H](CC(N)=O)NC(=O)[C@@H](NC(C)=O)CSSC[C@@H](C(N)=O)NC(=O)[C@H](CCCN)NC2=O)cc1`, for which, on Integrin alpha-V/beta-5, the IC50 was 7700 nM.

In the experiment listed under Homo sapiens, `NC(N)=NCCC[C@H](NC(=O)[C@@H]1CSSC2(CCCCC2)[C@H](NC(=O)[C@@H](N)CCCN=C(N)N)C(=O)NCC(=O)N[C@@H](Cc2c[nH]cn2)C(=O)N[C@@H](CCCN=C(N)N)C(=O)NCC(=O)N[C@@H](CC(=O)O)C(=O)N[C@@H](Cc2ccc(O)cc2)C(=O)N[C@@H](CCCN=C(N)N)C(=O)N1)C(=O)O` yielded an IC50 of 970 nM.

Turning to `COc1ccc(C[C@@H]2NC(=O)[C@H](CC(=O)O)NC(=O)CNC(=O)[C@H](CCCN=C(N)N)NC(=O)[C@H](Cc3c[nH]cn3)NC(=O)[C@H](CO)NC(=O)[C@@H](NC(=O)[C@@H](N)CCCN=C(N)N)C3(CCCCC3)SSC[C@@H](C(=O)N[C@@H](CCCN=C(N)N)C(=O)O)NC(=O)[C@H](CCCN=C(N)N)NC2=O)cc1`, the IC50 in the experiment listed under Homo sapiens was determined as 950 nM; at Integrin alpha-V/beta-5, 6600 nM.

On Integrin alpha-V/beta-5, `COc1ccc(C[C@@H]2NC(=O)[C@H](CC(=O)O)NC(=O)CNC(=O)[C@H](CCCN=C(N)N)NC(=O)[C@@H]3CCCN3C(=O)[C@H](CC(N)=O)NC(=O)CCSSC[C@@H](C(N)=O)NC(=O)[C@H](CCCN=C(N)N)NC2=O)cc1` registered an IC50 of 3000 nM.

At Integrin alpha-V/beta-5, `COc1ccc(C[C@@H]2NC(=O)[C@H](CC(=O)O)NC(=O)CNC(=O)[C@H](CCCNC(=N)N)NC(=O)[C@@H]3CCCN3C(=O)[C@H](CC(N)=O)NC(=O)[C@@H](NC(C)=O)CSSC[C@@H](C(N)=O)NC(=O)[C@H](C)NC2=O)cc1` returned an IC50 of 8850 nM.

At Integrin alpha-V/beta-5, `COc1ccc(C[C@@H]2NC(=O)[C@H](CC(=O)O)NC(=O)CNC(=O)[C@H](CCCNC(=N)N)NC(=O)[C@@H]3CCCN3C(=O)[C@H](CC(N)=O)NC(=O)[C@@H](NC(C)=O)CSSC[C@@H](C(N)=O)NC(=O)[C@H](CCC(=O)O)NC2=O)cc1` displayed an IC50 of 9470 nM.

As for `COc1ccc(C[C@@H]2NC(=O)[C@H](CC(=O)O)NC(=O)CNC(=O)[C@H](CCCN=C(N)N)NC(=O)[C@@H]3CCCN3C(=O)[C@H](CC(N)=O)NC(=O)[C@@H](NC(C)=O)C3(CCCCC3)SSC[C@@H](C(N)=O)NC(=O)[C@H](CCCN=C(N)N)NC2=O)cc1` [listing 1 of 2 here], the IC50 on Integrin alpha-V/beta-5 was 2340 nM.

Turning to `COc1ccc(C[C@@H]2NC(=O)[C@H](CC(=O)O)NC(=O)CNC(=O)[C@H](CCCN=C(N)N)NC(=O)[C@@H]3CCCN3C(=O)[C@H](CC(N)=O)NC(=O)[C@@H](NC(C)=O)C3(CCCCC3)SSC[C@@H](C(N)=O)NC(=O)[C@H](CCCN=C(N)N)NC2=O)cc1` [listing 2 of 2 here], the IC50 in the experiment listed under Homo sapiens is 150 nM.

In the case of `N=C(N)NCCC[C@H](NC(=O)[C@@H]1CSSC2(CCCCC2)[C@H](NC(=O)[C@@H](N)CCCNC(=N)N)C(=O)NCC(=O)N[C@@H](Cc2c[nH]cn2)C(=O)N[C@@H](CCCNC(=N)N)C(=O)NCC(=O)N[C@@H](CC(=O)O)C(=O)N[C@@H](CCc2ccccc2)C(=O)N[C@@H](CCCNC(=N)N)C(=O)N1)C(=O)O`, the midpoint of inhibition in the experiment listed under Homo sapiens, the IC50, lay at 600 nM.

On Integrin alpha-V/beta-5, `CC[C@H](C)[C@@H]1NC(=O)[C@@H](NC(=O)[C@@H](N)CCCN=C(N)N)C2(CCCCC2)SSC[C@@H](C(=O)N[C@@H](CCCN=C(N)N)C(=O)O)NC(=O)[C@H](CCCN=C(N)N)NC(=O)[C@H](Cc2ccc(OC)cc2)NC(=O)[C@H](CC(=O)O)NC(=O)CNC(=O)[C@H](CCCN=C(N)N)NC(=O)[C@H](Cc2c[nH]cn2)NC1=O` showed an IC50 of 9900 nM.

For `CCCCOc1ccc(C[C@@H]2NC(=O)[C@H](CC(=O)O)NC(=O)CNC(=O)[C@H](CCCNC(=N)N)NC(=O)[C@@H]3CCCN3C(=O)[C@H](CC(N)=O)NC(=O)[C@@H](NC(C)=O)CSSC[C@@H](C(N)=O)NC(=O)[C@H](CCCNC(=N)N)NC2=O)cc1`, the IC50 stood at 100 nM in the experiment filed under Homo sapiens and 10000 nM at Integrin alpha-V/beta-5.

`COc1ccc(C[C@@H]2NC(=O)[C@H](CC(=O)O)NC(=O)CNC(=O)[C@H](CCCNC(=N)N)NC(=O)[C@@H]3CCCN3C(=O)CNC(=O)[C@@H](NC(=O)[C@@H](N)CCCNC(=N)N)C3(CCCCC3)SSC[C@@H](C(=O)N[C@@H](CCCNC(=N)N)C(=O)O)NC(=O)[C@H](CCCNC(=N)N)NC2=O)cc1` had an IC50 on Integrin alpha-V/beta-5 of 1700 nM.

As for `COc1ccc(C[C@@H]2NC(=O)[C@H](CC(=O)O)NC(=O)CNC(=O)[C@H](CCCNC(=N)N)NC(=O)[C@@H]3CCCN3C(=O)[C@H](CC(N)=O)NC(=O)[C@@H](NC(C)=O)CSSC[C@@H](C(N)=O)NC(=O)[C@H](CC(C)C)NC2=O)cc1`, the IC50 in the experiment filed under Homo sapiens came to 7600 nM; at Integrin alpha-V/beta-5, 7140 nM.

The compound `COc1ccc(C[C@@H]2NC(=O)[C@H](CC(=O)O)NC(=O)CNC(=O)[C@H](CCCNC(=N)N)NC(=O)[C@@H]3CCCN3C(=O)[C@H](CC(N)=O)NC(=O)[C@@H](NC(C)=O)CSSC[C@@H](C(N)=O)NC(=O)[C@H](CCCCN)NC2=O)cc1` registered an IC50 on Integrin alpha-V/beta-5 of 5820 nM.

With `COc1ccc(C[C@@H]2NC(=O)[C@H](CC(=O)O)NC(=O)CNC(=O)[C@H](CCCNC(=N)N)NC(=O)[C@@H](Cc3ccc(O)cc3)NC(=O)CNC(=O)[C@@H](NC(=O)[C@@H](N)CCCNC(=N)N)C3(CCCCC3)SSC[C@@H](C(=O)N[C@@H](CCCNC(=N)N)C(=O)O)NC(=O)[C@H](CCCNC(=N)N)NC2=O)cc1`, the IC50 in the experiment listed under Homo sapiens was found to be 520 nM; on Integrin alpha-V/beta-5, 10000 nM.

Compound `CCCCOc1ccc(C[C@@H]2NC(=O)[C@H](CC(=O)O)NC(=O)CNC(=O)[C@H](CCCN=C(N)N)NC(=O)[C@@H]3CCCN3C(=O)[C@H]([C@@H](C)CC)NC(=O)[C@@H](NC(C)=O)CSSC[C@@H](C(N)=O)NC(=O)[C@H](CCCN=C(N)N)NC2=O)cc1` yielded an IC50 in the experiment listed under Homo sapiens of 480 nM.

For `COc1ccc(C[C@@H]2NC(=O)[C@H](CC(=O)O)NC(=O)CNC(=O)[C@H](CCCCN)NC(=O)[C@@H]3CCCN3C(=O)[C@H](CC(N)=O)NC(=O)[C@@H](NC(C)=O)CSSC[C@@H](C(N)=O)NC(=O)[C@H](CCCN=C(N)N)NC2=O)cc1`, in the experiment filed under Homo sapiens, the IC50 is 700 nM.

As for `CC[C@H](C)[C@@H]1NC(=O)[C@@H](NC(C)=O)CSSC[C@@H](C(N)=O)NC(=O)[C@H](CCCN=C(N)N)NC(=O)[C@H](Cc2ccc(O)cc2)NC(=O)[C@H](CC(=O)O)NC(=O)CNC(=O)[C@H](CCCN=C(N)N)NC(=O)[C@@H]2CCCN2C1=O` (Ac-CIPRGDYRC-NH2; disulfide 1-9), the IC50 in the experiment filed under Homo sapiens came out at 330 nM.

For `COc1ccc(C[C@@H]2NC(=O)[C@H](CC(=O)O)NC(=O)CNC(=O)[C@H](CCCN=C(N)N)NC(=O)[C@@H]3CCCN3C(=O)[C@H](CC(N)=O)NC(=O)CC3(CCCCC3)SSC[C@@H](C(N)=O)NC(=O)[C@H](CCCN=C(N)N)NC2=O)cc1` (NPRGDY(Me)RC-NH2; linker N-8 via X1), the IC50 in the experiment listed under Homo sapiens was found to be 170 nM; at Integrin alpha-V/beta-5, 4900 nM.

`COc1ccc(C[C@@H]2NC(=O)[C@H](CC(=O)O)NC(=O)CNC(=O)[C@H](CCCN=C(N)N)NC(=O)[C@@H]3CCCN3C(=O)[C@H](CC(N)=O)NC(=O)[C@H](C)SSC[C@@H](C(N)=O)NC(=O)[C@H](CCCN=C(N)N)NC2=O)cc1` (NPRGDY(Me)RC-NH2; linker N-8 via X4) yielded an IC50 in the experiment listed under Homo sapiens of 170 nM.

For the compound `CC(C)C[C@@H]1NC(=O)[C@H](CC(=O)O)NC(=O)CNC(=O)[C@H](CCCNC(=N)N)NC(=O)[C@H](Cc2c[nH]cn2)NC(=O)CNC(=O)[C@H](NC(=O)CN)C(C)(C)SSC[C@@H](C(=O)N[C@@H](C)C(=O)O)NC(=O)[C@H](CCCNC(=N)N)NC1=O` (stereo in doubt; 1), the IC50 on Integrin alpha-V/beta-5 is 8260 nM.
